NR3A LBD binder – modulates the human NR3A ligand-binding domain; NR3A LBD differential scanning fluorimetry, Tm shift; 0% = protein alone, 100% = glycine-bound protein; Tm shift relative to glycine control, % at 25 µM; 340,000 tested, 2.5% active;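 active = melting temperature shift of at least 10% of the positive control shift, at one fixed dose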
MPTP block – inhibitors of mitochondrial permeability transition pore; AID 602449; inhibition, % at 10 µM; isolated mouse mitochondria, Ca2+ swelling absorbance, 30 min; 360,000 tested, 1.4% active;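 active = inhibition of 50% or more, scaled per plate between neutral and stimulator controls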;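 note: 0% = DMSO wells given calcium and 100% = 1 mM EGTA wells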
SENP1 FRET inh – SENP1 (human) catalytic domain inhibition; inhibition, % at 10 µM; 360,000 tested, 0.21% active; AID 624204; Q9P0U3; recombinant SENP1 catalytic domain, CyPet-SUMO1-YPet FRET cleavage;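 active = inhibition at least 30% at 10 µM, raw YFP signal under a set limit, fluorescence ratio 0.5 to 1.5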;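 note: 0% = enzyme with DMSO and 100% = no enzyme wells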
Target sequence (Q9P0U3 419-644 limits assumed): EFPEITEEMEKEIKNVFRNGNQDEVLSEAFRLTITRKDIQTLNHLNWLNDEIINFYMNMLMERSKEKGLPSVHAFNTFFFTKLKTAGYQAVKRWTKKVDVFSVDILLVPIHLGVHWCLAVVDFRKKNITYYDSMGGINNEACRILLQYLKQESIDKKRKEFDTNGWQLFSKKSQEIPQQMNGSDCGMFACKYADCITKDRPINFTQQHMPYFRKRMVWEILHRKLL
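Material – human SENP1 catalytic domain · Input – SENP1 enzyme, 20 pM final · Compound dosing – single concentration of 10 µM compound, 0.5% DMSO final · Timing – enzyme reaction for 50 min at room temperature, dark · Measured by – FRET fluorescence in CFP and YFP emission channels · Control set – no-enzyme wells low, DMSO-plus-enzyme wells high control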
EBI2 antag – blocks human EBI2 receptor beta-arrestin signaling | inhibition, % at 5 µM | EBI2 beta-arrestin recruitment, luminescence, 7a,25-OHC stimulated | 360,000 tested, 0.81% active | P32249; in the data active = inhibition above about 38%;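 note: enzyme fragment complementation signal reports receptor beta-arrestin coupling in cells; 0% = agonist plus DMSO wells and 100% = wells without agonist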
Target sequence (P32249 whole entry, looked up, the tested form may be a part): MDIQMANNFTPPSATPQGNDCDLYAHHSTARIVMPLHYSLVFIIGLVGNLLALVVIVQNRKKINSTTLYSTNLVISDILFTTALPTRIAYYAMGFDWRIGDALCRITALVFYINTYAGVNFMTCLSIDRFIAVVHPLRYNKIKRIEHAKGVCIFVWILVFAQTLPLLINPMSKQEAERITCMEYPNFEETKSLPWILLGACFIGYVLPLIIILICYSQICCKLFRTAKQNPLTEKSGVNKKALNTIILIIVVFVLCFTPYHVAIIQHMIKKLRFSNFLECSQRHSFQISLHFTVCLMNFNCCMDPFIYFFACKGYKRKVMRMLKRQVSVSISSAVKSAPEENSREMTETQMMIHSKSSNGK
MPTP counter – mitochondrial membrane potential, counter-screen; shares compounds with MPTP block; isolated mitochondria, Rhodamine 123 fluorescence; inhibition, % at 10 µM; 5,000 tested, 78% active; in the data active = inhibition above about 22%;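 note: 0% = DMSO vehicle and 100% = positive control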
MPTP swell DR – dose response confirmation of mitochondrial permeability transition pore inhibitors; shares compounds with MPTP block; isolated mitochondria swelling, absorbance; IC50, µM; 780 tested, 58% active; in the data active = IC50 below about 20 µM
MPTP counter DR – MPTP inhibitor counter-screen activity, dose response; shares compounds with MPTP block; isolated mitochondria counterscreen, fluorescence read-out; IC50, µM; 780 tested, 49% active; in the data active = IC50 below about 80 µM
SENP1 inh conf – confirmation of human SENP1 SUMO protease inhibitors; 520 tested, 34% active; shares compounds with SENP1 FRET inh; inhibition, % at 10 µM; recombinant SENP1, CyPet-SUMO1-YPet FRET cleavage; AID 651678; in the data active = inhibition mostly above about 35%, no sharp cut-off; inactive = mostly below about 32%;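 note: 0% = enzyme with DMSO and 100% = no enzyme control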
SENP1 kin conf – confirmation of human SENP1 SUMO protease inhibitors, kinetic; shares compounds with SENP1 FRET inh; recombinant SENP1, CyPet-SUMO1-YPet FRET kinetic cleavage; inhibition, % at 10 µM; 520 tested, 26% active; AID 651690; in the data active = inhibition mostly above about 32%, no sharp cut-off; inactive = mostly below about 29%;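 note: 0% = DMSO with enzyme and 100% = no enzyme substrate only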
EBI2 antag conf – confirmation of human EBI2 receptor antagonists; inhibition, % at 5 µM; shares compounds with EBI2 antag; 2,400 tested, 29% active; EBI2 beta-arrestin luminescence, 7a,25-OHC antagonism;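 active = inhibition of at least 50%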
EBI2 ag – activates EBI2, counter-screen for EBI2 antagonists | shares compounds with EBI2 antag | EBI2-expressing cells, agonist mode, luminescence, 60 min; 0% vehicle, 100% 7α,25-dihydroxycholesterol control | activation, % at 5 µM | 2,400 tested, under 10 active | AID 652000;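 active = activation of at least 50%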
bGal counter – inhibits E. coli beta-galactosidase, counter-screen for EBI2 antagonists. shares compounds with EBI2 antag. purified beta-galactosidase, luminescent Galacton Star, 15 min. inhibition, % at 5 µM. 2,400 tested, 1% active;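 active = replicate-average signal at least 3 plate SD below neutral wells, shown as high inhibition, flagging enzyme-inhibiting false positives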;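 note: 0% = DMSO wells with enzyme and 100% = wells lacking enzyme; higher means stronger loss of beta-gal luminescence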
* marks the source's active call; other numbers are inactive results; i = inactive; / = not tested or not shown. This is a sample that favours compounds with a hit; in the whole collection about 4.4% have one here.

SMILES	NR3A LBD binder	MPTP block	SENP1 FRET inh	EBI2 antag	MPTP counter	others
CC(C)c1cccc(C(C)C)c1OC(=O)[C@H]1OC(c2ccc(Br)cc2)=C[C@@H]1c1ccc(Br)cc1	0.0	7.5	5.1	-7.3	/
O=C(c1cc2c(=O)oc3ccccc3c2s1)N1CCOCC1	2.2	0.1	0.4	13.2	/
CCSc1nsc(NC(=O)Nc2ccc(F)cc2F)n1	0.3	71.8*	0.2	-2.0	91.0*
CCC[C@@H](CN[C@@H](CNC)[C@H](C)CC)NCC1CCC(C(C)(C)C)CC1 (some centres undefined)	0.8	94.0*	2.7	-16.4	-22.1	MPTP swell DR=5.3*
Cc1ccsc1C(=O)N1CCC(CO)(Cc2ccccc2)CC1	2.5	-1.7	-0.1	-4.4	/
Cc1occc1C(=O)N/N=C/c1ccc(-c2ccccc2)cc1	7.1	-0.6	1.6	4.7	/
CCCCNC(=O)CN1C(=O)NC(CCc2ccccc2)C1=O (centres undefined)	-0.7	0.6	-3.7	-7.5	/
CC(C)Nc1nc(NCCOc2ccccc2Cl)c2sc(-c3ccccc3)cc2n1	/	60.1*	3.7	51.8*	105.0*	EBI2 antag conf=30.1;EBI2 ag=0.1;bGal counter=-14.8
O=C(Nc1ccc2snnc2c1)Nc1cccc2ccccc12	38.4*	106.1*	1.9	-0.9	69.2*
O=C1C(Cl)=C(Nc2ccccc2O)C(=O)N1CCc1ccccc1	-6.3	61.1*	41.2*	-4.0	59.9*	SENP1 inh conf=17.5;SENP1 kin conf=15.1
Cc1cc(C)n(-c2nc(-c3ccc(Cl)c(Cl)c3)cs2)n1	0.7	59.9*	0.6	22.1	1.0	MPTP swell DR=>100;MPTP counter DR=>80
O=C(Nc1ccccc1)Nc1ccc(Br)c(Cl)c1	29.7*	78.8*	4.0	1.0	85.2*
O=C(CN(C(=O)c1ccc(Cl)cc1)C1CCCCC1)Nc1ccc(Cl)c([N+](=O)[O-])c1	8.5	64.4*	-0.9	9.2	85.5*
Cc1cc(-n2c(=S)sc3c(=O)n(-c4ccc(F)cc4)c(SCC(=O)O)nc32)ccc1Cl	0.3	1.5	0.5	-3.0	/
COC(=O)c1cc(S(=O)(=O)N2CCN(c3ccc(F)cc3)CC2)c[nH]1	1.8	-0.8	1.1	0.9	/
C=CCn1c(O)c(N=Nc2ccccc2)c2ccccc21	1.7	3.4	-3.4	10.3	/
COCC(C)n1c(C)cc(C(=O)CSc2nc3ccccc3c(=O)[nH]2)c1C (centres undefined)	0.5	76.1*	-11.2	8.3	34.5*
CC1CCc2c(sc(NC(=O)CSc3ncn[nH]3)c2C#N)C1 (centres undefined)	-4.7	51.6*	0.4	1.6	26.0*
COc1ccc(C)cc1S(=O)(=O)N1CCN(c2ccccc2)CC1	-4.4	2.0	-1.8	2.2	/
c1ccc(CNc2nc(-c3cccs3)nc3ccccc23)cc1	23.9*	50.6*	-2.8	11.0	57.6*
CN(O)C(=O)Nc1ccc([N+](=O)[O-])cc1	-12.4	82.9*	0.2	9.5	96.3*
CCOc1ccc(NC(=O)COC(=O)CN2CCCCCC2=O)cc1	0.4	-1.7	1.8	1.0	/
N#C/C(=C(/O)CN1CCN(c2ccccc2F)CC1)c1nc(-c2ccc(Cl)cc2)cs1	7.8	57.8*	-4.6	-2.9	70.6*
Cc1nn(C)c(C)c1CN(Cc1nc(CCC(C)C)no1)C(C)C	0.0	102.9*	1.1	4.9	92.9*
COc1cc(S(=O)(=O)Nc2ccc3nc(C)sc3c2)ccc1NC(C)=O	-1.2	68.4*	35.8*	-4.5	86.3*	SENP1 inh conf=20.1;SENP1 kin conf=16.1
SMILES	NR3A LBD binder	MPTP block	SENP1 FRET inh	EBI2 antag	MPTP counter	others
C=C(C)COc1ccc2c(C)c(CC(=O)OC)c(=O)oc2c1C	6.8	75.1*	-5.7	10.2	58.9*
CC(C)(C)NC(=O)/C=C/c1cccc(C(F)(F)F)c1	0.9	1.8	2.6	-1.0	/
Cc1ccccc1S(=O)(=O)NC(=O)C1(C)CCN1C(=O)CC1CCCC1 (centres undefined)	/	0.3	-0.3	-7.5	/
COC1CCCCC1NS(=O)(=O)c1ccc(Cl)cc1 (centres undefined)	0.0	0.0	0.9	6.4	/
COc1ccc(-c2nc3cc(NC(=O)Cc4ccc(OC)c(OC)c4)ccc3o2)cc1	-8.6	96.2*	2.0	3.1	90.1*
COc1cccc(-c2csc(N3CCN(C(=S)Nc4ccc(Cl)cc4)CC3)n2)c1	10.2*	64.5*	-1.8	14.4	69.9*
COc1cccc(C(=O)NC(=S)Nc2ccccc2N2CCCC2)c1	-1.0	1.1	-6.5	9.3	/
CN1C(=O)c2ccccc2CC12c1ccccc1C(=O)N2C (centres undefined)	/	-1.3	2.7	10.9	/
COc1ccc(/C=C/C(=O)O/N=C(\N)c2ccccn2)cc1OC	0.1	-1.7	-1.3	-7.3	/
N#Cc1ccc(NC(=O)N2CCC(c3nc4c(nnn4Cc4cccc(Cl)c4)c(=O)[nH]3)CC2)cc1	4.2	55.6*	0.7	10.2	28.1*
O=C(Nc1ccccc1)Nc1cccc(Cl)c1Cl	3.4	92.9*	-0.4	-4.9	96.6*
COC(=O)[C@H](CCSC)NC(=O)Cn1cnc2c(OCc3ccccc3)ncnc21	1.2	0.2	1.6	-0.6	/
Cc1cc(OC(=O)c2cccc(F)c2)c([N+](=O)[O-])c(=O)[nH]1	3.6	-0.4	1.1	-1.9	/
Cc1nc(NC(=O)COC(=O)C2CC2C)c(Cl)cc1Cl (centres undefined)	0.3	0.6	-7.2	5.5	/
Cc1cc(/C(N)=N/OC(=O)Nc2ccc(Cl)cc2)no1	9.1	57.2*	0.0	-9.2	82.2*
CN(Cc1ccc2c(c1)OCCO2)C(=O)CSc1ncnc2sccc12	0.5	0.6	-18.6	11.6	/
Cc1ccc(NC(=O)c2ccc(CN3CCN(C)CC3)cc2)cc1Nc1nccc(-c2cccnc2)n1	1.3	/	-0.9	9.5	/
Cc1ccc2nc(SCC(=O)Nc3ccc4c(c3)CCC4)[nH]c2c1	0.3	24.1	1.0	13.2	/
Cc1cc(C)c2nc(N(CCCN(C)C)C(=O)c3ccc(S(=O)(=O)N4CCCCCC4)cc3)sc2c1	1.6	83.3*	1.9	-1.8	-10.4	MPTP swell DR=6.37*;MPTP counter DR=>80
